The test system of assay [1] is Escherichia coli. In words: Minimum inhibitory concentration against Escherichia coli (H560). Format: functional. Summed up: (§1)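 MICs were determined by standard microtitration against a panel of 11 bacterial strains. Aqueous stock solutions were prepared with 0.1 N sodium or potassium hydroxide.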
The target in assay [2] is DNA gyrase (Escherichia coli) (UniProt P0AES6+P0AES4). In words: Concentration required for 50% inhibition of gyrase. Format: protein-complex assay. Summed up: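 DNA gyrase inhibition: the drug concentration (µg/mL) giving 50% inhibition (I50) was recorded, along with the lowest concentration inducing gyrase-mediated DNA cleavage. Data come from duplicate experiments with ±50% reproducibility.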

The test system of another assay is Streptococcus pyogenes. The assay can be described thus: Minimum inhibitory concentration against Streptococcus pyogenes (C203). Format: functional. Summed up:
as §1

Assay [3] concerns Staphylococcus aureus. In words: Minimum inhibitory concentration against Staphylococcus aureus (UC76). Format: functional. Summed up: as §1
In a further assay the test system is Klebsiella pneumoniae. The assay can be described thus: Minimum inhibitory concentration against Klebsiella pneumoniae (MGH-2). Format: functional. Summed up: as §1
A further assay deals with Enterobacter. In words: Minimum inhibitory concentration against gram-negative enterobacteriaceae. Format: functional. Summed up:
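This value is the geometric mean of microtitration MICs for the Gram-negative Enterobacteriaceae strains in the 11-organism panel. Aqueous stocks were prepared in 0.1 N sodium or potassium hydroxide.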

The next assay deals with Pseudomonas aeruginosa. The assay can be described thus: Minimum inhibitory concentration against Pseudomonas aeruginosa. (UI-18). Format: functional. Summed up:
as §1

The next assay has as its system Enterobacter cloacae. The assay can be described thus: Minimum inhibitory concentration against Enterobacter cloacae. (MA2446). Format: functional.
Another assay deals with Providencia rettgeri. In words: Minimum inhibitory concentration against Providencia rettgeri. (M1771). Format: functional. Summed up:
as §1

The test system of assay [4] is Escherichia coli. In words: Minimum inhibitory concentration against Escherichia coli (vogel). Format: functional. Summed up: as §1
The test system of another assay is Streptococcus pneumoniae. In words: Minimum inhibitory concentration against Streptococcus pneumoniae (SV-1). Format: functional. Summed up:
as §1

The subject of assay [5] is Staphylococcus aureus. The assay can be described thus: Minimum inhibitory concentration against Staphylococcus aureus (H-228). Format: functional. Summed up:
as §1

A further assay has as its system Enterococcus faecalis. In words: Minimum inhibitory concentration against Streptococcus faecalis (MGH-2). Format: functional. Summed up: as §1

The source of these data is ChEMBL document CHEMBL1124223, “1-Substituted 7-[3-[(ethylamino)methyl]-1-pyrrolidinyl]-6,8- difluoro-1,4-dihydro-4-oxo-3-quinolinecarboxylic acids. New quantitative structure-activity relationships at N1 for the quinolone antibacterials” (1988).

SMILES strings stand for the structures. In brackets after ≈: the same amount, converted by molar mass. Bounds are passed on as bounds.

As usually defined, the MIC is the lowest concentration that inhibits growth of the organism. Usually IC50 stands for the concentration needed to halve the response being measured. Low readings indicate inhibition by little substance, high ones a need for much substance. As for `CCNCC1CCN(c2c(F)cc3c(=O)c(C(=O)O)cn(C)c3c2F)C1` (stereo unspecified), the MIC in the assay on Escherichia coli [1] was determined as 0.1 µg/mL (≈ 0.274 µM); with Streptococcus pyogenes, 0.4 µg/mL (≈ 1.09 µM); in the assay with Staphylococcus aureus [3], 0.2 µg/mL (≈ 0.547 µM); against Klebsiella pneumoniae, 0.4 µg/mL (≈ 1.09 µM); in the assay on Enterobacter it was 0.53 µg/mL (≈ 1.45 µM); in the assay on Pseudomonas aeruginosa, 1.6 µg/mL (≈ 4.38 µM). Moreover, the MIC against Enterobacter cloacae was 1.6 µg/mL (≈ 4.38 µM); with Providencia rettgeri, 1.6 µg/mL (≈ 4.38 µM); in the assay with Escherichia coli [4], 0.4 µg/mL (≈ 1.09 µM); against Streptococcus pneumoniae, 0.4 µg/mL (≈ 1.09 µM); against Staphylococcus aureus [5], 1.6 µg/mL (≈ 4.38 µM); with Enterococcus faecalis it was 1.6 µg/mL (≈ 4.38 µM). Moreover, in assay [2], 7.5 µg/mL (≈ 20.5 µM) corresponded to half-maximal inhibition (IC50).
As to `CNn1cc(C(=O)O)c(=O)c2cc(F)c(N3CCN(C)CC3)cc21` [AMIFLOXACIN], the minimal inhibitory concentration (MIC) stood at 0.025 µg/mL (≈ 0.0748 µM) in the assay on Escherichia coli [1]; 12.5 µg/mL (≈ 37.4 µM) in the assay with Streptococcus pyogenes; 0.4 µg/mL (≈ 1.2 µM) against Staphylococcus aureus [3]; 0.2 µg/mL (≈ 0.598 µM) against Klebsiella pneumoniae; 0.1 µg/mL (≈ 0.299 µM) against Enterobacter; 0.8 µg/mL (≈ 2.39 µM) in the assay with Pseudomonas aeruginosa. Also, the MIC against Providencia rettgeri is 0.2 µg/mL (≈ 0.598 µM); against Escherichia coli [4], 0.1 µg/mL (≈ 0.299 µM); against Streptococcus pneumoniae, 12.5 µg/mL (≈ 37.4 µM); with Staphylococcus aureus [5] it was 1.6 µg/mL (≈ 4.79 µM); against Enterococcus faecalis, 3.1 µg/mL (≈ 9.27 µM).
For `C=Cn1cc(C(=O)O)c(=O)c2cc(F)c(N3CCC(CNCC)C3)c(F)c21` (stereo unspecified), the MIC in the assay on Escherichia coli [1] was 0.1 µg/mL (≈ 0.265 µM); against Streptococcus pyogenes, 0.1 µg/mL (≈ 0.265 µM); against Staphylococcus aureus [3] it was 0.1 µg/mL (≈ 0.265 µM); in the assay with Klebsiella pneumoniae, 0.4 µg/mL (≈ 1.06 µM); against Enterobacter, 0.3 µg/mL (≈ 0.795 µM); against Pseudomonas aeruginosa it was 1.6 µg/mL (≈ 4.24 µM). The MIC against Enterobacter cloacae was 0.2 µg/mL (≈ 0.53 µM); with Providencia rettgeri, 1.6 µg/mL (≈ 4.24 µM); in the assay with Escherichia coli [4], 0.2 µg/mL (≈ 0.53 µM); against Streptococcus pneumoniae, 0.2 µg/mL (≈ 0.53 µM); against Staphylococcus aureus [5] it was 0.4 µg/mL (≈ 1.06 µM); with Enterococcus faecalis it was 0.4 µg/mL (≈ 1.06 µM). Further, half-maximal inhibition in [2] (IC50) required 2.9 µg/mL (≈ 7.68 µM).
In the case of `CCNCC1CCN(c2c(F)cc3c(=O)c(C(=O)O)cn(NC)c3c2F)C1` (stereo unspecified), the MIC turned out to be 0.2 µg/mL (≈ 0.526 µM) with Escherichia coli [1]; 0.2 µg/mL (≈ 0.526 µM) against Streptococcus pyogenes; 0.2 µg/mL (≈ 0.526 µM) in the assay on Staphylococcus aureus [3]; 0.2 µg/mL (≈ 0.526 µM) with Klebsiella pneumoniae; 0.3 µg/mL (≈ 0.789 µM) in the assay with Enterobacter; 0.8 µg/mL (≈ 2.1 µM) against Pseudomonas aeruginosa. For the same molecule, the MIC stood at 0.2 µg/mL (≈ 0.526 µM) with Enterobacter cloacae; 1.6 µg/mL (≈ 4.21 µM) against Providencia rettgeri; 0.2 µg/mL (≈ 0.526 µM) with Escherichia coli [4]; 0.1 µg/mL (≈ 0.263 µM) against Streptococcus pneumoniae; 0.4 µg/mL (≈ 1.05 µM) in the assay with Staphylococcus aureus [5]; 0.4 µg/mL (≈ 1.05 µM) against Enterococcus faecalis. Further, in assay [2], the IC50 worked out at 27 µg/mL (≈ 71 µM).
As for `CCNCC1CCN(c2c(F)cc3c(=O)c(C(=O)O)cn(C(C)C)c3c2F)C1` (stereo unspecified), the minimum inhibitory concentration (MIC) with Escherichia coli [1] is 0.2 µg/mL (≈ 0.508 µM); with Streptococcus pyogenes it was 0.2 µg/mL (≈ 0.508 µM); in the assay with Staphylococcus aureus [3] it was 0.2 µg/mL (≈ 0.508 µM); against Klebsiella pneumoniae, 0.8 µg/mL (≈ 2.03 µM); in the assay with Enterobacter, 1.05 µg/mL (≈ 2.67 µM); with Pseudomonas aeruginosa, 12.5 µg/mL (≈ 31.8 µM). Besides, the MIC was determined as 1.6 µg/mL (≈ 4.07 µM) against Enterobacter cloacae; 6.3 µg/mL (≈ 16 µM) in the assay on Providencia rettgeri; 0.8 µg/mL (≈ 2.03 µM) with Escherichia coli [4]; 0.8 µg/mL (≈ 2.03 µM) with Streptococcus pneumoniae; 0.4 µg/mL (≈ 1.02 µM) against Staphylococcus aureus [5]; 1.6 µg/mL (≈ 4.07 µM) in the assay on Enterococcus faecalis. The molecule also showed a concentration for half-maximal inhibition (IC50) in assay [2] of 28 µg/mL (≈ 71.2 µM).
Consider `CCNCC1CCN(c2c(F)cc3c(=O)c(C(=O)O)cn(C4CCCCC4)c3c2F)C1` (stereo unspecified), for which the MIC against Escherichia coli [1] was 3.1 µg/mL (≈ 7.15 µM); against Streptococcus pyogenes, 6.3 µg/mL (≈ 14.5 µM); in the assay on Staphylococcus aureus [3] it was 3.1 µg/mL (≈ 7.15 µM); in the assay on Klebsiella pneumoniae it was 12.5 µg/mL (≈ 28.8 µM); against Enterobacter, 16.5 µg/mL (≈ 38.1 µM); against Pseudomonas aeruginosa, greater than 100 µg/mL. The minimum inhibitory concentration (MIC) was 25 µg/mL (≈ 57.7 µM) with Enterobacter cloacae; greater than 100 µg/mL in the assay on Providencia rettgeri; 6.3 µg/mL (≈ 14.5 µM) in the assay on Escherichia coli [4]; 3.1 µg/mL (≈ 7.15 µM) in the assay on Streptococcus pneumoniae; 6.3 µg/mL (≈ 14.5 µM) in the assay on Staphylococcus aureus [5]; 6.3 µg/mL (≈ 14.5 µM) against Enterococcus faecalis. The same molecule showed a 50% inhibitory concentration (IC50) in assay [2] of 30 µg/mL (≈ 69.2 µM).
For the molecule `CCNCC1CCN(c2c(F)cc3c(=O)c(C(=O)O)cn(C4(C)CC4)c3c2F)C1` (stereo unspecified), the minimal inhibitory concentration (MIC) in the assay with Escherichia coli [1] was 1.6 µg/mL (≈ 3.95 µM); with Streptococcus pyogenes it was 0.8 µg/mL (≈ 1.97 µM); with Staphylococcus aureus [3] it was 0.1 µg/mL (≈ 0.247 µM); with Klebsiella pneumoniae, 0.8 µg/mL (≈ 1.97 µM); against Enterobacter, 1.38 µg/mL (≈ 3.4 µM); against Pseudomonas aeruginosa it was 3.1 µg/mL (≈ 7.65 µM). The MIC against Enterobacter cloacae came to 3.1 µg/mL (≈ 7.65 µM); against Providencia rettgeri, 1.6 µg/mL (≈ 3.95 µM); against Escherichia coli [4], 0.8 µg/mL (≈ 1.97 µM); in the assay with Streptococcus pneumoniae, 0.8 µg/mL (≈ 1.97 µM); against Staphylococcus aureus [5] it was 0.4 µg/mL (≈ 0.987 µM); against Enterococcus faecalis it was 0.2 µg/mL (≈ 0.493 µM). Further, the IC50 in [2] is 6.3 µg/mL (≈ 15.5 µM).
Consider `CN1CCN(c2c(F)cc3c(=O)c(C(=O)O)cn(CCF)c3c2F)CC1` [FLEROXACIN], for which the minimal inhibitory concentration (MIC) in the assay on Escherichia coli [1] worked out at 0.1 µg/mL (≈ 0.271 µM); in the assay with Streptococcus pyogenes it was 6.3 µg/mL (≈ 17.1 µM); in the assay on Staphylococcus aureus [3], 0.2 µg/mL (≈ 0.542 µM); against Klebsiella pneumoniae, 0.2 µg/mL (≈ 0.542 µM); in the assay on Enterobacter, 0.2 µg/mL (≈ 0.542 µM); in the assay on Pseudomonas aeruginosa, 1.6 µg/mL (≈ 4.33 µM). The MIC in the assay on Enterobacter cloacae came to 0.2 µg/mL (≈ 0.542 µM); with Providencia rettgeri, 0.4 µg/mL (≈ 1.08 µM); in the assay with Escherichia coli [4] it was 0.2 µg/mL (≈ 0.542 µM); with Streptococcus pneumoniae it was 6.3 µg/mL (≈ 17.1 µM); against Staphylococcus aureus [5], 0.8 µg/mL (≈ 2.17 µM); in the assay with Enterococcus faecalis, 3.1 µg/mL (≈ 8.39 µM).
